# Measured values from ChEMBL document CHEMBL4689842, “EUbOPEN Chemogenomics Library wave 1” (2021).
# Test system: HEK-293T
# Experiment: Multiplex assay against HEK293T;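 as to Population Tubulin-Different-Phenotype (%): share of the cells with healthy nuclei that show this phenotype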
# Format: toxicity, cell-based
# Details: human
# In short: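 With compound added, live cells were imaged on a CQ1 microscope at 37°C and 5% CO2; staining with Hoechst33342, BioTracker Green Microtubule Cytoskeleton Dye, MitoTracker Red and Annexin V Alexa Fluor 680 had been done at seeding. The CellPathfinder machine-learning gating scheme split cells into Hoechst high-intensity objects or normal cells, normal cells into healthy, pyknosed or fragmented nuclei, and pyknosed cells into mitotic or apoptotic. The tubulin, mitochondrial-mass and membrane-permeability phenotypes are per cents of healthy-nucleus cells.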
# [1] = 12 h, 1 µM, compound concentration 1 uM, replicate 1
# [2] = 12 h, 1 µM, compound concentration 1 uM, replicate 2
# [3] = 12 h, 10 µM, compound concentration 10 uM, replicate 1
# [4] = 12 h, 10 µM, compound concentration 10 uM, replicate 2
# [5] = 24 h, 1 µM, compound concentration 1 uM, replicate 1
# [6] = 24 h, 1 µM, compound concentration 1 uM, replicate 2
# [7] = 24 h, 10 µM, compound concentration 10 uM, replicate 1
# [8] = 24 h, 10 µM, compound concentration 10 uM, replicate 2
# [9] = 48 h, 1 µM, compound concentration 1 uM, replicate 1
# [10] = 48 h, 1 µM, compound concentration 1 uM, replicate 2
# [11] = 48 h, 10 µM, compound concentration 10 uM, replicate 1
# [12] = 48 h, 10 µM, compound concentration 10 uM, replicate 2
smiles,measurement,setting,value
CN1CCC(=C2c3ccccc3CC(=O)c3sccc32)CC1.O=C(O)/C=C/C(=O)O [KETOTIFEN FUMARATE],Population Apoptotic (%),[1],46%
same,Population Fragmented Nuclei (%),[1],10%
same,Population Healthy Nuclei (%),[1],37%
same,Population Hoechst High Intensity Objects (%),[1],13%
same,Population Membrane Permeable-Phenotype (%),[1],5%
same,Population Mitochondria Different-Phenotype (%),[1],73%
same,Population Mitotic Cells (%),[1],53%
same,Population Normal (%),[1],86%
same,Population Pyknosed Nuclei (%),[1],51%
same,Population Tubulin-Different-Phenotype (%),[1],40%
same,Total Cell Count,[1],288
same,Population Apoptotic (%),[2],13%
same,Population Fragmented Nuclei (%),[2],4%
same,Population Healthy Nuclei (%),[2],40%
same,Population Hoechst High Intensity Objects (%),[2],4%
same,Population Membrane Permeable-Phenotype (%),[2],12%
same,Population Mitochondria Different-Phenotype (%),[2],17%
same,Population Mitotic Cells (%),[2],86%
same,Population Normal (%),[2],95%
same,Population Pyknosed Nuclei (%),[2],54%
same,Population Tubulin-Different-Phenotype (%),[2],28%
same,Total Cell Count,[2],211
same,Population Apoptotic (%),[3],71%
same,Population Fragmented Nuclei (%),[3],11%
same,Population Healthy Nuclei (%),[3],28%
same,Population Hoechst High Intensity Objects (%),[3],10%
same,Population Membrane Permeable-Phenotype (%),[3],4%
same,Population Mitochondria Different-Phenotype (%),[3],98%
same,Population Mitotic Cells (%),[3],28%
same,Population Normal (%),[3],89%
same,Population Pyknosed Nuclei (%),[3],60%
same,Population Tubulin-Different-Phenotype (%),[3],97%
same,Total Cell Count,[3],298
same,Population Apoptotic (%),[4],54%
same,Population Fragmented Nuclei (%),[4],7%
same,Population Healthy Nuclei (%),[4],22%
same,Population Hoechst High Intensity Objects (%),[4],5%
same,Population Membrane Permeable-Phenotype (%),[4],0%
same,Population Mitochondria Different-Phenotype (%),[4],100%
same,Population Mitotic Cells (%),[4],45%
same,Population Normal (%),[4],94%
same,Population Pyknosed Nuclei (%),[4],69%
same,Population Tubulin-Different-Phenotype (%),[4],100%
same,Total Cell Count,[4],177
same,Population Apoptotic (%),[5],50%
same,Population Fragmented Nuclei (%),[5],12%
same,Population Healthy Nuclei (%),[5],42%
same,Population Hoechst High Intensity Objects (%),[5],8%
same,Population Membrane Permeable-Phenotype (%),[5],7%
same,Population Mitochondria Different-Phenotype (%),[5],67%
same,Population Mitotic Cells (%),[5],49%
same,Population Normal (%),[5],91%
same,Population Pyknosed Nuclei (%),[5],44%
same,Population Tubulin-Different-Phenotype (%),[5],49%
same,Total Cell Count,[5],307
same,Population Apoptotic (%),[6],13%
same,Population Fragmented Nuclei (%),[6],3%
same,Population Healthy Nuclei (%),[6],55%
same,Population Hoechst High Intensity Objects (%),[6],2%
same,Population Membrane Permeable-Phenotype (%),[6],14%
same,Population Mitochondria Different-Phenotype (%),[6],20%
same,Population Mitotic Cells (%),[6],86%
same,Population Normal (%),[6],97%
same,Population Pyknosed Nuclei (%),[6],41%
same,Population Tubulin-Different-Phenotype (%),[6],48%
same,Total Cell Count,[6],251
same,Population Apoptotic (%),[7],75%
same,Population Fragmented Nuclei (%),[7],12%
same,Population Healthy Nuclei (%),[7],32%
same,Population Hoechst High Intensity Objects (%),[7],11%
same,Population Membrane Permeable-Phenotype (%),[7],1%
same,Population Mitochondria Different-Phenotype (%),[7],97%
same,Population Mitotic Cells (%),[7],24%
same,Population Normal (%),[7],88%
same,Population Pyknosed Nuclei (%),[7],55%
same,Total Cell Count,[7],313
same,Population Apoptotic (%),[8],74%
same,Population Fragmented Nuclei (%),[8],4%
same,Population Healthy Nuclei (%),[8],35%
same,Population Hoechst High Intensity Objects (%),[8],4%
same,Population Membrane Permeable-Phenotype (%),[8],3%
same,Population Mitochondria Different-Phenotype (%),[8],95%
same,Population Mitotic Cells (%),[8],25%
same,Population Normal (%),[8],95%
same,Population Pyknosed Nuclei (%),[8],59%
same,Population Tubulin-Different-Phenotype (%),[8],98%
same,Total Cell Count,[8],180
same,Population Apoptotic (%),[9],35%
same,Population Fragmented Nuclei (%),[9],12%
same,Population Healthy Nuclei (%),[9],40%
same,Population Hoechst High Intensity Objects (%),[9],15%
same,Population Membrane Permeable-Phenotype (%),[9],7%
same,Population Mitochondria Different-Phenotype (%),[9],52%
same,Population Mitotic Cells (%),[9],64%
same,Population Normal (%),[9],84%
same,Population Pyknosed Nuclei (%),[9],46%
same,Population Tubulin-Different-Phenotype (%),[9],52%
same,Total Cell Count,[9],369
same,Population Apoptotic (%),[10],16%
same,Population Fragmented Nuclei (%),[10],4%
same,Population Healthy Nuclei (%),[10],79%
same,Population Hoechst High Intensity Objects (%),[10],4%
same,Population Membrane Permeable-Phenotype (%),[10],10%
same,Population Mitochondria Different-Phenotype (%),[10],11%
same,Population Mitotic Cells (%),[10],83%
same,Population Normal (%),[10],95%
same,Population Pyknosed Nuclei (%),[10],16%
same,Population Tubulin-Different-Phenotype (%),[10],38%
same,Total Cell Count,[10],468
same,Population Apoptotic (%),[11],71%
same,Population Fragmented Nuclei (%),[11],21%
same,Population Healthy Nuclei (%),[11],40%
same,Population Hoechst High Intensity Objects (%),[11],13%
same,Population Membrane Permeable-Phenotype (%),[11],2%
same,Population Mitochondria Different-Phenotype (%),[11],93%
same,Population Mitotic Cells (%),[11],28%
same,Population Normal (%),[11],86%
same,Population Pyknosed Nuclei (%),[11],38%
same,Population Tubulin-Different-Phenotype (%),[11],95%
same,Total Cell Count,[11],362
same,Population Apoptotic (%),[12],72%
same,Population Fragmented Nuclei (%),[12],2%
same,Population Healthy Nuclei (%),[12],70%
same,Population Hoechst High Intensity Objects (%),[12],4%
same,Population Membrane Permeable-Phenotype (%),[12],5%
same,Population Mitochondria Different-Phenotype (%),[12],86%
same,Population Mitotic Cells (%),[12],27%
same,Population Normal (%),[12],95%
same,Population Pyknosed Nuclei (%),[12],26%
same,Population Tubulin-Different-Phenotype (%),[12],93%
same,Total Cell Count,[12],215
